# Test results reported in ChEMBL document CHEMBL4145675, “2-Phenylquinoline S. aureus NorA Efflux Pump Inhibitors: Evaluation of the Importance of Methoxy Group Introduction” (J Med Chem, 2018).
# Activity calls are given as the source filed them. The rule behind the calls is not given here.
# Experiments:
# [1] = target: T1, Quinolone resistance protein NorA (Staphylococcus aureus) (UniProt P0A0J7); experiment: Inhibition of NorA in Staphylococcus aureus SA-1199B expressing GrlA A116E mutant assessed as minimal potentiating drug concentration causing 8 fold reduction in ciprofloxacin MIC by microdilution method based Checkerboard assay
# T1 sequence (whole entry): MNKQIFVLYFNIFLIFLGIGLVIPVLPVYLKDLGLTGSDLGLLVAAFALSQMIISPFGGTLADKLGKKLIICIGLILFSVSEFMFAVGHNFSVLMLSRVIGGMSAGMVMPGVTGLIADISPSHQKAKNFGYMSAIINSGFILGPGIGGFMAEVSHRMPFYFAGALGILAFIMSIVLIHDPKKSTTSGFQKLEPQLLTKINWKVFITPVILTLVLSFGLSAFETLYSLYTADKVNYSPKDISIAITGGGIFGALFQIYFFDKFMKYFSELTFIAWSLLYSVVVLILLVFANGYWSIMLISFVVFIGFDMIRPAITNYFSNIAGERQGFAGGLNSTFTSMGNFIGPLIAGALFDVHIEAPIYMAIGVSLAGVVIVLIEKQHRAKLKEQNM
# [2] = test system: Staphylococcus aureus; experiment: Synergistic potentiation of ciprofloxacin-induced antimicrobial activity against norA deleted Staphylococcus aureus SA-K1902 at 0.78 to 100 ug/ml by microdilution method based Checkerboard assay; type: functional, organism-based
# [3] = test system: Staphylococcus aureus; experiment: Antimicrobial activity against Staphylococcus aureus SA-1199B expressing wild type norA and co-expressing GrlA A116E mutant by microdilution method; type: organism-based; settings: in vivo
# How it was run: (§1)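 CLSI broth microdilution MIC of the compound alone. Strains: SA-K1902 (norA deleted), SA-K2378 (SA-K1902 carrying norA plus its promoter on multicopy plasmid pCU1), SA-1199B (norA overexpressing, GrlA A116E).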
# [4] = test system: Staphylococcus aureus; experiment: Antimicrobial activity against NorA deficient Staphylococcus aureus SA-K1902 by microdilution method; type: organism-based; settings: in vivo; how it was run: as §1
# [5] = target: T1, Quinolone resistance protein NorA (Staphylococcus aureus); experiment: Inhibition of NorA in Staphylococcus aureus SA-K2378 assessed as synergistic potentiation of ciprofloxacin-induced antimicrobial activity at 0.78 to 100 ug/ml by microdilution method based Checkerboard assay
# [6] = test system: Staphylococcus aureus; experiment: Antimicrobial activity against Staphylococcus aureus SA-1199B expressing wild type norA by microdilution method; type: organism-based; settings: in vivo
# How it was run: (§2)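 Broth microdilution MIC per CLSI guidelines. ATCC 25923 is norA wild-type. SA-1199B overexpresses norA and carries an A116E GrlA substitution.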
# [7] = test system: Staphylococcus aureus; experiment: Antimicrobial activity against Staphylococcus aureus ATCC 25923 by microdilution method; type: organism-based; settings: in vivo; how it was run: as §2
# [8] = target: T1, Quinolone resistance protein NorA (Staphylococcus aureus); experiment: Inhibition of NorA in Staphylococcus aureus SA-1199B expressing GrlA A116E mutant assessed as synergistic potentiation of ciprofloxacin-induced antimicrobial activity at 0.78 to 100 ug/ml by microdilution method based Checkerboard assay
# [9] = target: Quinolone resistance protein NorA (Staphylococcus aureus, UniProt P0A0J7, A116E); experiment: Inhibition of NorA in Staphylococcus aureus SA-1199B expressing GrlA A116E mutant assessed as reduction in EtBr efflux incubated for 5 mins by fluorescence based assay
# How it was run: (§3)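 Cells were grown overnight in cation-supplemented Mueller-Hinton broth at 35 °C and subcultured to OD600 0.7–0.8. They were loaded at OD600 0.8 with 25 µM EtBr plus 100 µM CCCP (final) for 20 min at room temperature. Cells were then resuspended in fresh broth with or without compound, 50 µM for the single-point screen or a concentration series for IC50. Fluorescence (ex 485/em 645 nm) was read for 5 min. Inhibition was calculated from the fluorescence decrease versus untreated cells. Biological triplicate, each run twice.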
# [10] = target: T1, Quinolone resistance protein NorA (Staphylococcus aureus); experiment: Inhibition of NorA in Staphylococcus aureus SA-1199B expressing GrlA A116E mutant assessed as reduction in EtBr efflux at 50 uM incubated for 5 mins by fluorescence based assay; how it was run: as §3
# [11] = test system: Staphylococcus aureus; experiment: Synergistic potentiation of ciprofloxacin-induced antimicrobial activity against Staphylococcus aureus SA-1199 at 0.78 to 100 ug/ml by microdilution method based Checkerboard assay; type: functional, organism-based
# [12] = test system: Staphylococcus aureus; experiment: Synergistic potentiation of ciprofloxacin-induced antimicrobial activity against wild type Staphylococcus aureus ATCC 25923 at 0.78 to 100 ug/ml by microdilution method based Checkerboard assay; type: functional, organism-based
# [13] = target: T1, Quinolone resistance protein NorA (Staphylococcus aureus); experiment: Inhibition of NorA in Staphylococcus aureus SA-1199B expressing GrlA A116E mutant assessed as synergistic potentiation of ciprofloxacin-induced antimicrobial activity at 0.78 ug/ml by microdilution method based Checkerboard assay
# [14] = Cytotoxicity in human HepG2 cells assessed as reduction in cell viability incubated for 24 hrs by ATP bioluminescence assay; type: cell-based
# How it was run: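 Cells were grown to confluence overnight in RPMI 1640 with 10% heat-inactivated fetal calf serum, penicillin and streptomycin. Monolayers were exposed for 24 h at 37 °C to scalar concentrations (0-250 µg/mL). Viability was read by ATP bioluminescence, each concentration in triplicate. CC50 is the concentration reducing cell number by 50% versus untreated controls.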
# [15] = target: T1, Quinolone resistance protein NorA (Staphylococcus aureus); experiment: Inhibition of NorA in Staphylococcus aureus SA-K2378 assessed as synergistic potentiation of ciprofloxacin-induced antimicrobial activity at 0.78 ug/ml by microdilution method based Checkerboard assay
# [16] = test system: Staphylococcus aureus; experiment: Antimicrobial activity against NorA overexpressing Staphylococcus aureus SA-K2378 by microdilution method; type: organism-based; settings: in vivo; how it was run: as §1
Compound,Activity [1] [µg/mL],Activity [2],MIC [3] [µM],MIC [4] [mg/L],inhibition [5],MIC [6] [mg/L],MIC [7] [mg/L],inhibition [8],IC50 [9] [µM],inhibition [10] [%],inhibition [11],synergistic potentiation of ciprofloxacin activity [12],inhibition [13],CC50 at 24 h [14] [mg/L],fold change (FC) [15],MIC [16] [mg/L]
CCCOc1ccc(-c2cc(OCCN(CC)CC)c3ccccc3n2)cc1,12.5,inactive,> 241,50,Active,> 100,100,–,–,–,–,–,–,–,–,–
CCCOc1ccc(-c2cc(OCCN(CC)CC)c3c(OC)cc(OC)cc3n2)cc1,1.56,–,> 228,25,–,> 100,100,Active,2.8,93.1,Active,Active,–,–,–,–
CCCOc1ccc(-c2cc(OCCN3CCc4cc(OC)c(OC)cc4C3)c3ccc(OC)cc3n2)cc1,3.13,–,> 189,–,–,> 100,> 100,Active,4.7,91,Active,Active,Active,–,–,–
CCCOc1ccc(-c2cc(OCCN3CCCCC3)c3ccc(OC)cc3n2)cc1,3.13,–,238,–,–,> 100,50,Active,4,100,Active,Active,–,71.5,–,–
CCCOc1ccc(-c2cc(OCCN3CCc4cc(OC)c(OC)cc4C3)c3c(OC)cc(OC)cc3n2)cc1,< 100,inactive,179,–,Active,100,100,Active,1.6,86.5,Active,Active,Active,–,–,–
CCCOc1ccc(-c2cc(OCCN(CC)CC)c3cc(OC)c(OC)cc3n2)cc1,50,–,> 228,–,–,> 100,100,Active,4.1,95.4,Active,Active,–,–,–,–
CCCOc1ccc(-c2cc(OCCN(CC)CC)c3c(OC)cccc3n2)cc1,3.13,–,30.6,–,–,12.5,12.5,Active,9.4,96.5,Active,Active,Active,–,–,–
COC(=O)[C@H]1[C@H]2C[C@@H]3c4[nH]c5cc(OC)ccc5c4CCN3C[C@H]2C[C@@H](OC(=O)c2cc(OC)c(OC)c(OC)c2)[C@@H]1OC [RESERPINE],> 100,inactive,> 164,> 100,Active,> 100,> 100,–,–,–,–,–,–,–,–,–
CCCOc1ccc(-c2cc(OCCN(CC)CC)c3ccc(OC)cc3n2)cc1,6.25,inactive,> 245,25,Active,> 100,50,Active,4.7,100,Active,Active,Active,7.7,16,–
CCCOc1ccc(-c2cc(OCCN(CC)CC)c3cc(OC)cc(OC)c3n2)cc1,6.25,–,> 228,–,–,> 100,100,Active,4.6,92.4,Active,Active,–,–,–,–
CCCOc1ccc(-c2cc(OCCN3CCCCCC3)c3ccc(OC)cc3n2)cc1,3.13,–,212.3,–,–,100,> 100,Active,4.9,91.3,Active,Active,Active,–,–,–
CCCOc1ccc(-c2cc(OCCN3CCCCCC3)c3cc(OC)cc(OC)c3n2)cc1,1.56,–,> 215,–,–,> 100,> 100,Active,1.8,80.3,Active,Active,Active,–,–,–
CCCOc1ccc(-c2cc(OCCN3CCCCC3)c3cc(OC)cc(OC)c3n2)cc1,6.25,–,> 222,–,–,> 100,100,Active,3.8,93.8,Active,Active,–,–,–,–
CCCOc1ccc(-c2cc(OCCN3CCc4cc(OC)c(OC)cc4C3)c3cc(OC)cc(OC)c3n2)cc1,3.13,inactive,45,25,Active,25,25,Active,3.8,86.7,Active,Active,Active,–,8,–
O=C(O)c1cn(C2CC2)c2cc(N3CCNCC3)c(F)cc2c1=O [CIPROFLOXACIN],–,–,–,0.31,–,0.63,0.31,–,–,–,–,–,–,139,–,2.5
CCCOc1ccc(-c2cc(OCCN3CCNCC3)c3ccc(OC)cc3n2)cc1,6.25,–,237,–,–,100,100,Active,5.5,100,Active,Active,–,–,–,–
CCCOc1ccc(-c2cc(OCCN(CC)CC)c3cc(OC)ccc3n2)cc1,6.25,–,122,–,–,50,50,Active,4.7,99,Active,Active,–,5,–,–
